Laboratory results: ChEMBL document CHEMBL4138056, “T- and B-cell immunosuppressive activity of novel α-santonin analogs with humoral and cellular immune response in Balb/c mice” (Medchemcomm, 2017)

Experiments:
[1] = tested on: Murine T-cell line; test: Cytotoxicity against Balb/c mouse T cells assessed as decrease in cell survival at 100 uM by MTT assay; format: cell-based
Method in brief: (§1)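 Balb/c splenocytes (RBC lysed with tris-ammonium chloride, trypan blue viability) seeded at 1×10^6 cells/mL with Con A or LPS (10 μg/mL each) and test agent at 1, 10 or 100 μM for 48 h at 37 °C, 5% CO2; MTT added for 4 h, formazan dissolved in DMSO, OD 540 nm. Cytotoxicity scored +/−; triplicate, three separate experiments.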

[2] = tested on: Murine T-cell line; test: Immunosuppressive activity in Balb/c mouse T cells assessed as inhibition of ConA-induced cell proliferation at 1 uM after 48 hrs by MTT assay relative to control
[3] = tested on: B-cell line; test: Cytotoxicity against Balb/c mouse B cells assessed as decrease cell survival at 1 uM by MTT assay; format: cell-based; method in brief: as §1
[4] = tested on: B-cell line; test: Immunosuppressive activity in Balb/c mouse B cells assessed as inhibition of LPS-induced cell proliferation at 1 uM after 48 hrs by MTT assay relative to control; format: functional
Method in brief: (§2)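 Balb/c spleen single-cell suspension, RBCs lysed with tris-ammonium chloride, viability by trypan blue; 1×10^6 cells/mL stimulated with LPS (10 μg/mL) for B cells, test agent 1, 10 or 100 μM, 48 h at 37 °C, 5% CO2. MTT 4 h, DMSO solubilization, OD 540 nm; % change vs mitogen control; triplicate, three separate experiments.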

[5] = tested on: B-cell line; test: Cytotoxicity against Balb/c mouse B cells assessed as decrease cell survival at 10 uM by MTT assay; format: cell-based; method in brief: as §1
[6] = tested on: Murine T-cell line; test: Cytotoxicity against Balb/c mouse T cells assessed as decrease in cell survival at 10 uM by MTT assay; format: cell-based; method in brief: as §1
[7] = tested on: B-cell line; test: Immunosuppressive activity in Balb/c mouse B cells assessed as inhibition of LPS-induced cell proliferation at 10 uM after 48 hrs by MTT assay relative to control; format: functional; method in brief: as §2
[8] = tested on: B-cell line; test: Cytotoxicity against Balb/c mouse B cells assessed as decrease cell survival at 100 uM by MTT assay; format: cell-based; method in brief: as §1
[9] = tested on: Murine T-cell line; test: Immunosuppressive activity in Balb/c mouse T cells assessed as inhibition of ConA-induced cell proliferation at 100 uM after 48 hrs by MTT assay relative to control
[10] = tested on: Murine T-cell line; test: Immunosuppressive activity in Balb/c mouse T cells assessed as inhibition of ConA-induced cell proliferation at 10 uM after 48 hrs by MTT assay relative to control
[11] = tested on: Murine T-cell line; test: Cytotoxicity against Balb/c mouse T cells assessed as decrease in cell survival at 1 uM by MTT assay; format: cell-based; method in brief: as §1
[12] = tested on: B-cell line; test: Immunosuppressive activity in Balb/c mouse B cells assessed as inhibition of LPS-induced cell proliferation at 100 uM after 48 hrs by MTT assay relative to control; format: functional; method in brief: as §2
[13] = tested on: Murine T-cell line; test: Immunostimulant activity in Balb/c mouse T cells assessed as induction of ConA-induced cell proliferation at 100 uM after 48 hrs by MTT assay relative to control
[14] = tested on: B-cell line; test: Immunostimulant activity in Balb/c mouse B cells assessed as induction of LPS-induced cell proliferation at 100 uM after 48 hrs by MTT assay relative to control; format: cell-based; method in brief: as §2

Row | Compound | Activity [1] | inhibition at 1 µM [2] [%] | Activity [3] | inhibition at 1 µM [4] [%] | Activity [5] | Activity [6] | inhibition at 10 µM [7] [%] | Activity [8] | inhibition at 100 µM [9] [%] | inhibition at 10 µM [10] [%] | Activity [11] | inhibition at 100 µM [12] [%] | Activity [13] [%] | Activity [14] [%]
1 | CC(=O)Oc1cc(C)c2c(c1C)[C@@H]1OC(=O)[C@@H](C)[C@@H]1CC2 | Toxic | 39.7 | Non-Toxic | 51.8 | Non-Toxic | Non-Toxic | 44.3 | Toxic | 63 | 45.2 | Non-Toxic | 68 |  | 
2 | Cc1cc(O)c(C)c2c1CC[C@H]1[C@H](C)C(=O)O[C@@H]21 | Toxic | 22.1 | Toxic | 23.3 | Toxic | Toxic | 24.9 | Toxic |  | 27.4 | Toxic |  | 58.13 | 38.25
3 | CCCCCOc1cc(C)c2c(c1C)[C@@H]1OC(=O)[C@@H](C)[C@@H]1CC2 | Toxic | 11.1 | Toxic | 29.5 | Toxic | Toxic | 32.4 | Toxic | 29.4 | 33.1 | Toxic | 9.59 |  | 
4 | CCC(=O)Oc1cc(C)c2c(c1C)[C@@H]1OC(=O)[C@@H](C)[C@@H]1CC2 | Toxic | 11.7 | Toxic | 20 | Toxic | Toxic | 43 | Toxic | 41 | 33 | Toxic | 69 |  | 
5 | Cc1cc(OC(=O)CCC(=O)O)c(C)c2c1CC[C@H]1[C@H](C)C(=O)O[C@@H]21 | Toxic | 29.4 | Non-Toxic | 33.3 | Toxic | Toxic | 42.7 | Toxic | 61.7 | 53.4 | Non-Toxic | 5.2 |  | 
6 | COc1ccc(NC(=O)CCC(=O)Oc2cc(C)c3c(c2C)[C@@H]2OC(=O)[C@@H](C)[C@@H]2CC3)cc1 | Toxic | 1 | Non-Toxic | 17.7 | Non-Toxic | Non-Toxic | 52 | Toxic | 58 | 35 | Non-Toxic | 68 |  | 
7 | CCCOc1cc(C)c2c(c1C)[C@@H]1OC(=O)[C@@H](C)[C@@H]1CC2 | Toxic | 33 | Non-Toxic | 47 | Toxic | Toxic | 49 | Toxic |  | 41 | Non-Toxic | 43 | 36 | 
8 | Cc1cc(OC(=O)CCC(=O)Nc2ccccc2Cl)c(C)c2c1CC[C@H]1[C@H](C)C(=O)O[C@@H]21 | Non-Toxic | 13 | Non-Toxic | 27.7 | Non-Toxic | Non-Toxic | 51 | Non-Toxic | 56 | 45 | Non-Toxic | 69 |  | 
9 | CCCC(=O)Oc1cc(C)c2c(c1C)[C@@H]1OC(=O)[C@@H](C)[C@@H]1CC2 | Non-Toxic | 28.5 | Non-Toxic | 12.5 | Non-Toxic | Non-Toxic | 35.4 | Non-Toxic | 71.9 | 38 | Non-Toxic | 69.8 |  | 
10 | CCCCOc1cc(C)c2c(c1C)[C@@H]1OC(=O)[C@@H](C)[C@@H]1CC2 | Non-Toxic | 32 | Non-Toxic | 25.2 | Non-Toxic | Non-Toxic | 33.3 | Non-Toxic | 33.8 | 51 | Non-Toxic | 39 |  | 
11 | CCCCCC(=O)Oc1cc(C)c2c(c1C)[C@@H]1OC(=O)[C@@H](C)[C@@H]1CC2 | Toxic | 39.4 | Non-Toxic | 22.9 | Toxic | Toxic | 26 | Toxic | 78.9 | 46 | Non-Toxic |  |  | 7.29
12 | Cc1cc(OC(=O)c2ccccc2)c(C)c2c1CC[C@H]1[C@H](C)C(=O)O[C@@H]21 | Non-Toxic | 71.8 | Non-Toxic | 18.8 | Non-Toxic | Non-Toxic | 43.8 | Non-Toxic |  | 39.4 | Non-Toxic | 17.7 | 23.94 | 
13 | Cc1cc(OC(=O)CCC(=O)Nc2ccccc2F)c(C)c2c1CC[C@H]1[C@H](C)C(=O)O[C@@H]21 | Non-Toxic | 16.7 | Non-Toxic | 21 | Non-Toxic | Non-Toxic | 44 | Non-Toxic | 66.7 | 41.7 | Non-Toxic | 77.9 |  | 
14 | COc1cc(C)c2c(c1C)[C@@H]1OC(=O)[C@@H](C)[C@@H]1CC2 | Toxic | 50 | Toxic | 42 | Toxic | Toxic | 19.1 | Toxic | 16.1 | 23.2 | Toxic | 21 |  | 
15 | CCCCC(=O)Oc1cc(C)c2c(c1C)[C@@H]1OC(=O)[C@@H](C)[C@@H]1CC2 | Toxic | 43.2 | Non-Toxic | 2.08 | Non-Toxic | Non-Toxic | 49 | Toxic |  | 29.6 | Non-Toxic |  | 28.16 | 6.25
16 | CCOc1cc(C)c2c(c1C)[C@@H]1OC(=O)[C@@H](C)[C@@H]1CC2 | Toxic | 28 | Non-Toxic | 35 | Toxic | Toxic | 1 | Toxic |  | 5 | Non-Toxic | 46 | 16 | 
17 | Cc1cc(OCc2ccc(Cl)cc2)c(C)c2c1CC[C@H]1[C@H](C)C(=O)O[C@@H]21 | Toxic | 15 | Non-Toxic | 37 | Non-Toxic | Non-Toxic | 37 | Toxic | 45 | 33 | Non-Toxic | 28 |  | 
